MrgX1 antag = blocks BAM8-22 activation of human MrgX1 receptor; B-score at 10 µM; Q96LB2; MRGX1-HEK293 calcium flux, Fluo-4, BAM8-22 antagonism; stronger effect = lower value; AID 588676; 310,000 compounds, 1.3% hits;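 active = calcium-response B-score plate-corrected more than 3 library SD below zero, starting fluorescence within 5 deviations, no agonist response on first addition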;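 note: peak minus trough fluorescence over baseline after final BAM8-22 challenge near maximal dose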
Target sequence (Q96LB2 whole entry, looked up): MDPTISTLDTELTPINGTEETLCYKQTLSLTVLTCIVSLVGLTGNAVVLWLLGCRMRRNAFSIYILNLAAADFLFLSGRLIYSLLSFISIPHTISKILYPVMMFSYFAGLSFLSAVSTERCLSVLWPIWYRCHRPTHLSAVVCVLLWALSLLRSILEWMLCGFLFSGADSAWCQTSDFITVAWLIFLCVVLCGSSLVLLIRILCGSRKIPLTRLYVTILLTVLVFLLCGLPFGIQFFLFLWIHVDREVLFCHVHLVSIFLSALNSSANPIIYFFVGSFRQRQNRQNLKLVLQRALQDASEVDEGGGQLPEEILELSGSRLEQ
RGS4 act = potentiators or activators of RGS4. HEK293 M3R/inducible RGS4, carbachol calcium flux Fluo4; stronger effect = lower value. B-score at 10 µM. 310,000 compounds, 0.92% hits. AID 463111;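 active = B-score of the integrated calcium signal more than 4 SD below the library mean, with starting fluorescence not abnormally high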;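 note: negative B-score means reduced calcium response which marks RGS4 activation or potentiation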
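Reagent: ECmax carbachol challenge; Test system: M3R-expressing HEK293 line, RGS4 induced by doxycycline; Schedule: overnight RGS4 induction, 30 min dye load 37 °C, 20 min compound RT; Detection: calcium dye Fluo4 fluorescence; Read-out: Agonist-evoked peak-minus-minimum fluorescence over baseline, integrated ratio, B score.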
MrgX1 allo act = allosterically activates human MrgX1 receptor signaling | Q96LB2 | B-score at 10 µM | MrgX1-HEK293, Fluo-4 calcium flux, FDSS; stronger effect = higher value | 310,000 compounds, 0.63% hits;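 active = plate-corrected calcium response at least 3 library SD above typical, normal starting fluorescence, not activating the receptor alone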;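 note: compound read alongside a low EC10 to EC30 dose of BAM8-22 agonist; peak minus trough fluorescence over baseline measured at the second addition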
MrgX1 ag = activates human MrgX1 receptor signaling | Q96LB2 | MrgX1-HEK293 cells, Fluo-4 calcium fluorescence, agonist mode; stronger effect = higher value | B-score at 10 µM | 310,000 compounds, 0.44% hits;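 active = calcium response B-score plate-corrected fluorescence ratio at least 3 library SD, with starting fluorescence B-score inside 5 SD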
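Test system: Stable human MrgX1 HEK293 cell line | Schedule: Overnight plating before 1 h dye loading | Read-out basis: Baseline-normalised fluorescence change ratio, B-scored | Detection: Kinetic calcium dye fluorescence, Fluo-4 NW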
RGS4 inh = inhibitors of human RGS4 | P49798 | HEK293 M3R/RGS4 inducible, Fluo-4 calcium flux; stronger effect = higher value; triggered by carbachol at its EC20 | B-score at 10 µM | 310,000 compounds, 0.45% hits | AID 463165;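 active = B-score, a plate-corrected calcium signal, over three deviations above library mean, with baseline fluorescence within five deviations of library mean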;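 note: RGS4 expression induced by doxycycline in cells with stable M3 receptor; B-score is computed from the integrated fluorescence ratio over baseline after carbachol; higher B-score means a larger calcium signal and so more RGS4 inhibition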
Target sequence (P49798 whole entry, looked up): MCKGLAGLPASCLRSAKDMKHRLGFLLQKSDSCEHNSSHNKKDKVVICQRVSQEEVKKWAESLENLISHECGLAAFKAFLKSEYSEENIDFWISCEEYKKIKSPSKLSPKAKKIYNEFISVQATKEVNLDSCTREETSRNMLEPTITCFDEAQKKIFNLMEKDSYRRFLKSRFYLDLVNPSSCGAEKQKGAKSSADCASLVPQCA
MrgX1 ag confirm = human MrgX1 agonism, re-confirmation screen | shares compounds with MrgX1 ag | MrgX1-HEK293, Fluo-4 calcium fluorescence, FDSS | activation, % at 10 µM | 600 compounds, 78% hits;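 active = calcium signal rise, corrected for plate position, at least 3 library SD high, with starting brightness within 5 such deviations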
MrgX1 PAM conf = reconfirmed allosteric activator of human MrgX1 receptor. shares compounds with MrgX1 allo act. MrgX1-HEK293, Fluo-4 calcium fluorescence, FDSS. activation (ratio percentage), % at 10 µM. 1,200 compounds, 13% hits;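 active = ratio at least 3 SD above the weak peptide control, stable starting fluorescence, no direct agonism earlier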;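 note: compound followed by low BAM8-22 agonist challenge near EC20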
MrgX1 antag conf = human MrgX1 receptor antagonism, re-confirmation screen | shares compounds with MrgX1 antag | MrgX1-HEK293, BAM8-22 calcium flux, Fluo-4; stronger effect = lower value | remaining BAM8-22 calcium response % of control (stronger effect = lower value), % at 10 µM | 2,300 compounds, 19% hits | AID 602420;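 active = remaining agonist calcium response no higher than 100% minus 3 SD of agonist-only control wells, with starting fluorescence near control levels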;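 note: agonist BAM8-22 given at a near maximal EC90 to ECmax level; peak minus minimum fluorescence divided by baseline after agonist addition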
HEK293 Ca flux = counter-screen for MrgX1 antagonists: effect in parental HEK293 cells; shares compounds with MrgX1 antag; Fluo-4 calcium fluorescence, FDSS; fluorescence ratio F(max-min)/F0 at 10 µM; 4,000 compounds, 2% hits;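 active = duplicate-averaged calcium fluorescence ratio at least three times the standard deviation of buffer wells, a nonspecific response in parental cells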
HEK293 Ca counter = MrgX1 allosteric activator counter-screen hit in parental HEK293 cells; shares compounds with MrgX1 antag; parental HEK293 calcium flux, Fluo-4 fluorescence ratio; stronger effect = higher value; fluorescence ratio F(max-min)/F0 at 10 µM; 4,000 compounds, 0.4% hits; AID 624114;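 active = calcium fluorescence ratio, averaged over duplicates, at least 3 SD of the buffer-well ratio, meaning a nonspecific response in receptor-free cells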;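 note: untransfected parental HEK293 lacking MrgX1 used as counterscreen for MrgX1 allosteric activators; fluorescence change taken during the second addition on a kinetic imager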
HEK293 Ca cntr2 = counter-screen for MrgX1 activators: effect in parental HEK293 cells | shares compounds with MrgX1 antag | Fluo-4 calcium fluorescence (FDSS); stronger effect = higher value | fluorescence ratio F(max-min)/F0 at 10 µM | 4,000 compounds, 8.7% hits;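 active = calcium fluorescence ratio at least three times the spread of buffer wells, meaning a non-specific response in parental cells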
A number is an active result; n = inactive; x = no result given. Most compounds without a hit are left out; they make up all but 3.5% or so of the library.

SMILES | MrgX1 antag | RGS4 act | MrgX1 allo act | MrgX1 ag | RGS4 inh | HEK293 Ca flux | HEK293 Ca counter | HEK293 Ca cntr2 | others
O=[N+]([O-])c1ccc(N2CCCC2)c2ncccc12 | n | n | n | n | n | x | x | x
COc1ccc(-n2nc(C(=O)NCC(=O)N3CCC4(CC3)OCCO4)c3ccccc3c2=O)cc1OC | n | n | n | n | n | x | x | x
COc1cccc(C2(C#N)CCN(C)CC2)c1 | n | n | 6.46 | n | n | n | n | n | MrgX1 PAM conf=n
COC(=O)c1ccc(NC(=O)CSc2nc3ccc(N4C(=O)C5C6C=CC(C6)C5C4=O)cc3s2)cc1 (stereo unspecified) | -7.39 | n | n | n | n | n | n | n | MrgX1 antag conf=55.4%
C=CCN1C(=O)C2(C(C(=O)OCC)=C(N)Oc3ccccc32)c2c1c1ccccc1oc2=O (stereo unspecified) | n | n | 23.8 | n | n | n | n | n | MrgX1 PAM conf=32.9%
CC(C)(C)c1ccc(O)c(N=Cc2c(O)ccc3ccccc23)c1 | n | n | n | 56.2 | n | n | n | 46.4 | MrgX1 ag confirm=114.9%
CC1(C)CSC(=NCc2ccccc2)N1 | n | n | n | 164 | n | n | n | 129 | MrgX1 ag confirm=676.7%
C[C@H]1CCC[C@@H](O)CCC/C=C/c2cc(O)cc(O)c2C(=O)O1 | n | n | n | 31.2 | n | n | n | n | MrgX1 ag confirm=175.8%
CCOc1cc2c(cc1OCC)-n1cccc1C(c1ccc(OC(F)F)cc1)NC2 (stereo unspecified) | -9.98 | n | n | n | n | n | n | n | MrgX1 antag conf=42.5%
COc1ccc(OC)c(N=Cc2c(O)[nH]c(=O)[nH]c2=O)c1 | n | n | n | n | n | x | x | x
CN1CCc2nc(SCc3cccc(Br)c3)c(C#N)cc2C1 | -4.73 | n | n | n | n | n | n | n | MrgX1 antag conf=n
CCCCn1c(=O)c(C(=O)NCc2ccccc2)c(O)c2ccccc21 | n | n | n | n | n | x | x | x
CCCCCn1c(=O)c(C(=O)NCc2ccc(Cl)cc2)c(O)c2ccccc21 | n | n | 8.77 | n | n | n | 49.4 | n | MrgX1 PAM conf=n
CCOC(=O)C1=C(N)Oc2c(c(=O)oc3ccccc23)C12C(=O)N(C)c1ccccc12 (stereo unspecified) | n | n | 8.48 | n | n | n | n | n | MrgX1 PAM conf=16.4%
CCn1cc(C(=O)N2CCC3(CC2)OCCO3)c(=O)c2cc(S(=O)(=O)N3CCCC3)ccc21 | n | n | n | n | n | x | x | x
Cc1cccc(NC2=NCCCS2)c1 | n | n | n | n | n | x | x | x
CCOc1cc2c(cc1OCC)-n1cccc1C(c1ccc(F)cc1)NC2 (stereo unspecified) | n | n | n | n | n | x | x | x
Cc1ccccc1NC(=O)NCCN1CC1 | n | n | n | n | n | x | x | x
O=C(O)CCn1cc(C=C2C(=O)NC(=O)NC2=O)c(-c2cc3ccccc3oc2=O)n1 | n | n | n | n | n | x | x | x
COC(=O)C(O)(c1ccc(N(C)C(=O)c2ccc(Cl)c(Cl)c2)cc1)C(F)(F)F (stereo unspecified) | -7.79 | n | n | n | n | n | n | n | MrgX1 antag conf=n
CSc1ccc(C(=O)C2CCCN(Cc3cc4ccccc4[nH]3)C2)cc1 (stereo unspecified) | -5.15 | -7.12 | n | n | n | n | n | n | MrgX1 antag conf=79.4%

Assay outcomes from PubChem.
